Data published in ChEMBL document CHEMBL4699443, “Position of lipidation influences anticancer activity of Smac analogs” (Bioorg Med Chem Lett, 2019).
The source made the active and inactive calls. No cut-off for these calls is given here. Starred links: 1 amine or outer side, 2 acyl side, 3 side chain; linkers in the order of their positions; H or OH if unused. Non-standard residues stand in square brackets, D forms with d. Residues, ends and D or L forms follow the SMILES beside them. *: point of attachment. Pro(cis-4-OPh) = O=C(O)[C@@H]1C[C@H](Oc2ccccc2)CN1; Phe(3,5-F2) = N[C@@H](Cc1cc(F)cc(F)c1)C(=O)O; Bip = N[C@@H](Cc1ccc(-c2ccccc2)cc1)C(=O)O; Cysteamide = C(CS[*:3])N[*:1]; Tle = CC(C)(C)[C@H](N)C(=O)O; X1 = CCCCCCCCCCCCCCCCCCSCCN*; NMeA = CN[C@@H](C)C(=O)O; X3 = CCCCCCCCCCCCCCCCCC*; Ac4c = NC1(C(=O)O)CCC1

Assays:
Jurkat = experiment: Antiproliferative activity against human Jurkat cells assessed as growth inhibition after 48 hrs by PrestoBlue dye based fluorescence assay; format: functional, cell-based
KOPN-8 [1] = experiment: Antiproliferative activity against human KOPN-8 cells assessed as growth inhibition after 48 hrs by PrestoBlue dye based fluorescence assay; format: functional, cell-based; settings: KOPN-8, 48 h
MOLT-4 = experiment: Antiproliferative activity against human MOLT-4 cells assessed as growth inhibition after 48 hrs by PrestoBlue dye based fluorescence assay; format: functional, cell-based; settings: MOLT-4, 48 h
MV4-11 = experiment: Antiproliferative activity against human MV4-11 cells assessed as growth inhibition after 48 hrs by PrestoBlue dye based fluorescence assay; format: functional, cell-based; settings: MV4-11, 48 h
NALM-6 = experiment: Antiproliferative activity against human NALM6 cells assessed as growth inhibition after 48 hrs by PrestoBlue dye based fluorescence assay; format: functional, cell-based; settings: NALM-6, 48 h
[2] = Antiproliferative activity against human CEMTL cells assessed as growth inhibition after 48 hrs by PrestoBlue dye based fluorescence assay; format: functional, cell-based; settings: CEM-TL
THP-1 = experiment: Antiproliferative activity against human THP1 cells assessed as growth inhibition after 48 hrs by PrestoBlue dye based fluorescence assay; format: functional, cell-based; settings: THP-1, 48 h
TF-1 = experiment: Antiproliferative activity against human TF1 cells assessed as growth inhibition after 48 hrs by PrestoBlue dye based fluorescence assay; format: functional, cell-based; settings: TF-1, 48 h
KOPN-8 [3] = experiment: Induction of apoptosis in human KOPN8 cells assessed as viable cells at 10 uM after 24 hrs by AnnexinV/PI-staining based flow cytometry; format: functional; settings: read-out: Activity
Method in brief: (§1)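 KOPN-8 cells treated with 1 or 10 μM compound, alone or as an equimolar two-compound mixture. Cultured for a time course, then stained with annexin V and propidium iodide. Read by flow cytometry; populations gated by annexin V/PI staining, including annexin V+/PI+ double positives.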

KOPN-8 [4] = experiment: Induction of apoptosis in human KOPN8 cells assessed as early apoptotic cells at 10 uM after 24 hrs by AnnexinV/PI-staining based flow cytometry; format: functional; method in brief: as §1
KOPN-8 [5] = experiment: Induction of apoptosis in human KOPN8 cells assessed as late apoptotic cells at 10 uM after 24 hrs by AnnexinV/PI-staining based flow cytometry; format: functional; method in brief: as §1
KOPN-8 [6] = experiment: Induction of apoptosis in human KOPN8 cells assessed as necrotic cells at 10 uM after 24 hrs by AnnexinV/PI-staining based flow cytometry; format: functional; method in brief: as §1
KOPN-8 [7] = experiment: Induction of apoptosis in human KOPN8 cells assessed as viable cells at 10 uM after 48 hrs by AnnexinV/PI-staining based flow cytometry; format: functional; settings: read-out: Activity; method in brief: as §1
KOPN-8 [8] = experiment: Induction of apoptosis in human KOPN8 cells assessed as early apoptotic cells at 10 uM after 48 hrs by AnnexinV/PI-staining based flow cytometry; format: functional; method in brief: as §1
KOPN-8 [9] = experiment: Induction of apoptosis in human KOPN8 cells assessed as late apoptotic cells at 10 uM after 48 hrs by AnnexinV/PI-staining based flow cytometry; format: functional; method in brief: as §1
KOPN-8 [10] = experiment: Induction of apoptosis in human KOPN8 cells assessed as necrotic cells at 10 uM after 48 hrs by AnnexinV/PI-staining based flow cytometry; format: functional; method in brief: as §1
KOPN-8 [11] = experiment: Induction of apoptosis in human KOPN8 cells assessed as viable cells at 10 uM after 72 hrs by AnnexinV/PI-staining based flow cytometry; format: functional; settings: read-out: Activity; method in brief: as §1
KOPN-8 [12] = experiment: Induction of apoptosis in human KOPN8 cells assessed as early apoptotic cells at 10 uM after 72 hrs by AnnexinV/PI-staining based flow cytometry; format: functional; method in brief: as §1
KOPN-8 [13] = experiment: Induction of apoptosis in human KOPN8 cells assessed as late apoptotic cells at 10 uM after 72 hrs by AnnexinV/PI-staining based flow cytometry; format: functional; method in brief: as §1
KOPN-8 [14] = experiment: Induction of apoptosis in human KOPN8 cells assessed as necrotic cells at 10 uM after 72 hrs by AnnexinV/PI-staining based flow cytometry; format: functional; method in brief: as §1
KOPN-8 [15] = experiment: Induction of apoptosis in human KOPN8 cells assessed as viable cells at 10 uM after 168 hrs by AnnexinV/PI-staining based flow cytometry; format: functional; settings: read-out: Activity; method in brief: as §1
KOPN-8 [16] = experiment: Induction of apoptosis in human KOPN8 cells assessed as early apoptotic cells at 10 uM after 168 hrs by AnnexinV/PI-staining based flow cytometry; format: functional; method in brief: as §1
KOPN-8 [17] = experiment: Induction of apoptosis in human KOPN8 cells assessed as late apoptotic cells at 10 uM after 168 hrs by AnnexinV/PI-staining based flow cytometry; format: functional; method in brief: as §1
KOPN-8 [18] = experiment: Induction of apoptosis in human KOPN8 cells assessed as necrotic cells at 10 uM after 168 hrs by AnnexinV/PI-staining based flow cytometry; format: functional; method in brief: as §1
KOPN-8 [19] = experiment: Induction of apoptosis in human KOPN8 cells assessed as increase in caspase 3/7 activity at 0.1 to 50 uM after 24 hrs by Caspase-glo reagent based microplate reader analysis relative to control; format: functional; settings: dose microM 0.1-50
Method in brief: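 MDA-MB-231 or KOPN-8 cells treated at concentrations across 0–50 μM in dose response. Enzymatic activity of caspase-3/7 and caspase-9 measured and expressed as fold increase.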

KOPN-8 [20] = experiment: Induction of apoptosis in human KOPN8 cells assessed as increase in caspase 9 activity at 0.1 to 50 uM after 24 hrs by Caspase-glo reagent based microplate reader analysis relative to control; format: functional; settings: dose microM 0.1-50, time […]
[21] = Antiproliferative activity against human BTTR cells assessed as growth inhibition after 48 hrs by PrestoBlue dye based fluorescence assay; format: functional, cell-based
HCC1954 = experiment: Antiproliferative activity against human HCC1954 cells assessed as growth inhibition after 48 hrs by PrestoBlue dye based fluorescence assay; format: functional, cell-based; settings: HCC1954, 48 h
MCF7 = experiment: Antiproliferative activity against human MCF7 cells assessed as growth inhibition after 48 hrs by PrestoBlue dye based fluorescence assay; format: functional, cell-based; settings: MCF7, 48 h
MDA-MB-231 = experiment: Antiproliferative activity against human MDA-MB-231 cells assessed as growth inhibition after 48 hrs by PrestoBlue dye based fluorescence assay; format: functional, cell-based; settings: MDA-MB-231, 48 h
[22] = Antiproliferative activity against human CEM-R cells assessed as growth inhibition after 48 hrs by PrestoBlue dye based fluorescence assay; format: functional, cell-based
[23] = Antiproliferative activity against human M249 cells assessed as growth inhibition after 48 hrs by PrestoBlue dye based fluorescence assay; format: functional, cell-based; settings: M249, 48 h
SK-MEL-28 = experiment: Antiproliferative activity against human SK-MEL-28 cells assessed as growth inhibition after 48 hrs by PrestoBlue dye based fluorescence assay; format: functional, cell-based; settings: SK-MEL-28, 48 h
BXPC-3 = experiment: Antiproliferative activity against human BxPC3 cells assessed as growth inhibition after 48 hrs by PrestoBlue dye based fluorescence assay; format: functional, cell-based; settings: BXPC-3, 48 h
[24] = Antiproliferative activity against human COLO357/FG cells assessed as growth inhibition after 48 hrs by PrestoBlue dye based fluorescence assay; format: functional, cell-based; settings: COLO 357/FG
DU-145 = experiment: Antiproliferative activity against human DU145 cells assessed as growth inhibition after 48 hrs by PrestoBlue dye based fluorescence assay; format: functional, cell-based; settings: DU-145, 48 h
VCaP = experiment: Antiproliferative activity against human VCap cells assessed as growth inhibition after 48 hrs by PrestoBlue dye based fluorescence assay; format: functional, cell-based
SW480 = experiment: Antiproliferative activity against human SW480 cells assessed as growth inhibition after 48 hrs by PrestoBlue dye based fluorescence assay; format: functional, cell-based; settings: SW480, 48 h
T84 = experiment: Antiproliferative activity against human T84 cells assessed as growth inhibition after 48 hrs by PrestoBlue dye based fluorescence assay; format: functional, cell-based; settings: T84, 48 h
FaDu = experiment: Antiproliferative activity against human FADU cells assessed as growth inhibition after 48 hrs by PrestoBlue dye based fluorescence assay; format: functional, cell-based
[25] = Antiproliferative activity against human UM-SCC-5 cells assessed as growth inhibition after 48 hrs by PrestoBlue dye based fluorescence assay; format: functional, cell-based; settings: UM-SCC-5, 48 h
[26] = Antiproliferative activity against human UM-SCC-6 cells assessed as growth inhibition after 48 hrs by PrestoBlue dye based fluorescence assay; format: functional, cell-based; settings: UM-SCC-6, 48 h

## CCCCCCCCCCCCCCCCCCSCCNC(=O)[C@@H]1CCCN1C(=O)[C@H](CCCNC(=N)N)NC(=O)C1(NC(=O)[C@@H]2CCCN2C(=O)[C@H](Cc2cc(F)cc(F)c2)NC(=O)[C@@H](N)CSCCCCCCCCCCCCCCCCCC)CCC1 (H-C(X3)[Phe(3,5-F2)]P[Ac4c]RP-X1)
Jurkat
  EC50: 21.7 µM
KOPN-8 [1]
  EC50: 1 µM
MOLT-4
  EC50: 6.5 µM
MV4-11
  EC50: 9.2 µM
NALM-6
  EC50: 5.6 µM
[2]
  EC50: 5.9 µM
THP-1
  EC50: 9.5 µM
TF-1
  EC50: 4.2 µM
KOPN-8 [3]
  viability at 10 µM: 87.7%
KOPN-8 [4]
  Activity: 1.09%
KOPN-8 [5]
  Activity: 9.22%
KOPN-8 [6]
  Activity: 2.04%
KOPN-8 [7]
  viability at 10 µM: 87.1%
KOPN-8 [8]
  Activity: 1.19%
KOPN-8 [9]
  Activity: 9.59%
KOPN-8 [10]
  Activity: 2.15%
KOPN-8 [11]
  viability at 10 µM: 91.6%
KOPN-8 [12]
  Activity: 0.58%
KOPN-8 [13]
  Activity: 6.63%
KOPN-8 [14]
  Activity: 1.23%
KOPN-8 [15]
  viability at 10 µM: 68.2%
KOPN-8 [16]
  Activity: 3.81%
KOPN-8 [17]
  Activity: 26.4%
KOPN-8 [18]
  Activity: 1.59%
KOPN-8 [19]
  fold change (FC): 3.6
KOPN-8 [20]
  Activity: inactive

## CN[C@@H](C)C(=O)N[C@H](C(=O)N1C[C@@H](Oc2ccccc2)C[C@H]1C(=O)N[C@@H](Cc1ccc(-c2ccccc2)cc1)C(=O)NCCS)C(C)(C)C (H-[NMeA][Tle][Pro(cis-4-OPh)][Bip]-Cysteamide)
[21]
  EC50: 9 µM
HCC1954
  EC50: 3.9 µM
MCF7
  EC50: 10.2 µM
MDA-MB-231
  EC50: 6 µM
MOLT-4
  EC50: 2.8 µM
NALM-6
  EC50: 5.3 µM
[22]
  EC50: 2.9 µM
[23]
  EC50: 6.2 µM
SK-MEL-28
  EC50: 6.1 µM
BXPC-3
  EC50: 4.1 µM
[24]
  EC50: 8 µM
DU-145
  EC50: 6.2 µM
VCaP
  EC50: 7 µM
SW480
  EC50: 9.2 µM
T84
  EC50: 6.2 µM
FaDu
  EC50: 3.9 µM
[25]
  EC50: 5.9 µM
[26]
  EC50: 6 µM
